FXN GAA850 act: FXN promoter activators, primary screen, cell-based, luciferase luminescence, HEK293 lucGAA850 | HEK293 lucGAA850 FXN promoter luciferase reporter, 24 h; percent of 10 µM SAHA response | activation, % at 6 µM | actives 0.56% (n = 360,000) | AID 540364, 2011;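 active = activation above the average of all compounds screened plus 3 SD, cutoff fixed separately per campaign, cut at about 7.5% in these data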
proCasp3 act: activators of human procaspase-3 D3A mutant, primary screen, biochemical, absorbance, PC-3 D3A mutant, single concentration; Caspase-3 (Homo sapiens), P42574; recombinant procaspase-3 D3A, Ac-DEVD-pNA absorbance 405 nm; activation, % at 8.5 µM; actives 0.11% (n = 330,000); AID 463141, 2010;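 active = activation above the mean of all tested compounds plus 3 SD, cut at about 21% in these data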
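Assay system – Procaspase-3 D3A mutant, all three cleavage aspartates alanine · Controls – DMSO-only low control, 5 µM PC-3 D3A high control · Schedule – 1 h compound preincubation, 2 h substrate hydrolysis at 25 °C · Signal – 405 nm absorbance of p-nitroaniline, reads at 0 and 120 min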
Neddylation inh: inhibitors of cullin neddylation, primary screen, biochemical, TR-FRET, uHTS, NAE and Ubc12 | NEDD8-conjugating enzyme Ubc12 (Homo sapiens) + NEDD8-activating enzyme E1 regulatory … | inhibition, % at 25 µM | actives 0.58% (n = 360,000) | AID 651699, 2012; in the data active = inhibition above about 36%
Target sequence (P61081 whole entry, looked up): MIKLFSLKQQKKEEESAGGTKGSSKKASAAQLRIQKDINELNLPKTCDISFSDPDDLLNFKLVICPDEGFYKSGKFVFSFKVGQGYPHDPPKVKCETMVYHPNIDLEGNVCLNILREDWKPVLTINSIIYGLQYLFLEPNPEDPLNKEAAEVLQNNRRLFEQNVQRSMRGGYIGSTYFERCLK
Target sequence (Q13564 whole entry, looked up): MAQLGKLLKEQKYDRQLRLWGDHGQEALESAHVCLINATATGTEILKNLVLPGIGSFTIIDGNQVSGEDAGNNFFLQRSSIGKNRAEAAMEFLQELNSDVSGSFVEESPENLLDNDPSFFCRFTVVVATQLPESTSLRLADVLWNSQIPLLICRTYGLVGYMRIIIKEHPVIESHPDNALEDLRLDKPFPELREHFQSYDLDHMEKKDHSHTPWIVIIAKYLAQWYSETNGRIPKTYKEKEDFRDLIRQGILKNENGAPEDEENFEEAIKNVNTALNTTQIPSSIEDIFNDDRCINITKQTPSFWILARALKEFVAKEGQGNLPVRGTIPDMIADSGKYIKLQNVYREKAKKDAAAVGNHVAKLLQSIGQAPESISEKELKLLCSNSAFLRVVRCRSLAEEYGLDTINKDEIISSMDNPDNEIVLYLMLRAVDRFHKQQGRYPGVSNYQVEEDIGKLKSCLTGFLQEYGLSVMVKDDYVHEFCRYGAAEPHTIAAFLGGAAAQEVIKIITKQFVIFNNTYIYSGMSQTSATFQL
Calb FLC: C. albicans growth inhibition with fluconazole, primary screen, CaCi-2 strain, Alamar Blue fluorescence. C. albicans CaCi-2 + fluconazole, 48 h. growth inhibition, % (no concentration beside the values). actives 0.57% (n = 300,000). AID 1979, 2009;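 active = growth inhibition above about 58% in most replicates, limit read from the data, passing the limit was not always enough; inconclusive = exactly half the replicates above a set limit; inactive = most replicates below a set limit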;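 also: all wells also contain fluconazole at 8 µg/ml as a sub-toxic cotreatment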
procasp7 counter: procaspase-7 activators, primary screen, counter-screen for procaspase-3 activator project, biochemical, absorbance, HTS, human; AID 463210, 2010; recombinant procaspase-7, Ac-DEVD-pNA absorbance 405 nm; D23A/D198A/D206A triple mutant, cannot self-cleave; scale: DMSO 0, 5 µM enzyme 100; activation, % at 8.5 µM; actives 0.093% (n = 330,000); Caspase-7 (Homo sapiens), P55210;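 active = percent activation above the screen-wide mean plus 3 SD, cut at about 25% in these data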
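Detection: p-Nitroaniline absorbance at 405 nm, read at 0 and 120 min; system: Uncleavable procaspase-7 mutant enzyme; evaluation: % activation from two-timepoint absorbance difference, scaled to controls; times: 1 h enzyme–compound preincubation and 2 h substrate reaction, both 25 °C; buffer or medium: Zinc-free HEPES pH 7.4 with 300 mM NaCl, 0.01% Triton X-100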
HIF activator: HIF pathway transcriptional activators, primary screen, cell-based, U2OS HRE-luciferase, luminescence. U2OS HRE-luciferase reporter; normalized: DMSO 0%, desferrioxamine 100%. activation, % at 7.5 µM (by protocol). actives 0.32% (n = 300,000);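 active = mean activation of at least 10% of the iron chelator positive control signal, with at least half of replicates also reaching 10%; inconclusive = mean and replicate majority disagree about reaching 10%; inactive = mean and most replicates under 10%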
Neddyl conf: blockade of NEDD8 conjugation to cullin – biochemical, TR-FRET, single concentration, confirmation | shares compounds with Neddylation inh | TR-FRET cullin neddylation biochemical assay | calls only at 25 µM | actives 13% (n = 1,800) | AID 652217, 2013; in the data active = inhibition above about 40%;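 also: neddylation substrate is the cullin 1 ring ligase complex with SKP2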
A number is an active result; – = inactive; ? = inconclusive; · = no result shown; + = active, no number. In the library only some 1.9% were active in any assay of this set; here they are far more common.

SMILES	FXN GAA850 act	proCasp3 act	Neddylation inh	Calb FLC	procasp7 counter	HIF activator	Neddyl conf
Cc1cc(-c2ccccc2)nc(N(C)N)c1S(C)(=O)=O	–	–	38.8	–	–	–	–
CCCCCCn1c(=O)n2n(c1=O)C[C@]1(OC(=O)NCc3ccccc3)CN(S(=O)(=O)c3ccc(C)cc3)C[C@]1(O)C2	–	·	–	·	·	·	·
FC(F)c1nc2nc(Cl)c(Cl)nc2[nH]1	–	·	–	·	·	·	·
C=CCOC(=O)COc1ccc2c(C)c(C)c(=O)oc2c1C	–	–	41	–	–	–	·
O=C(O)c1cnn(-c2nc(-c3cccc(F)c3)cs2)c1C(F)(F)F	–	–	–	–	–	–	·
CCOC(=O)Cn1nc(-c2ccccc2)c2cnc3ccc(C)cc3c21	–	–	42	–	–	–	–
Cc1ccc(C(=O)NC(=S)NNC(=O)c2ccccc2)cc1	–	–	–	–	–	–	·
O=C(CN1C(=O)NC2(CCCCCC2)C1=O)Nc1ccc(OC(F)(F)F)cc1	–	·	–	·	·	·	·
CC(Oc1cc2oc(=O)c3c(c2cc1Cl)CCC3)C(=O)NCc1cccnc1 (stereo not drawn)	–	–	42.6	–	–	–	–
COc1ccc(C2CC(c3cccc(C)c3)n3ncnc3N2)cc1 (stereo not drawn)	–	–	–	–	–	–	·
CCCn1cnc2c(c1=O)c1nc3ccccc3nc1n2CCc1ccccc1	–	–	44	–	–	·	–
CC1CCCCC1NC(=O)COC(=O)/C=C/c1ccc2c(c1)OCO2 (stereo not drawn)	–	–	39	–	–	–	–
OCCNc1nc2ccccc2nc1NCCO	–	–	·	–	–	–	·
CC1CC(C)CN(C(=O)c2ccc(-c3ccc([N+](=O)[O-])cc3)o2)C1 (stereo not drawn)	–	–	–	–	–	–	·
OCCCNC(=S)Nc1ccc2nccnc2c1	–	–	49	–	–	–	–
CCOc1ccc(Br)cc1S(=O)(=O)NCC(c1ccc(OC)cc1)N1CCOCC1 (stereo not drawn)	–	·	–	·	·	·	·
O=C1CCC(C(=O)N2CCN(c3cnccn3)CC2)CN1CCc1ccccc1 (stereo not drawn)	–	·	–	·	·	·	·
Cc1cc(C)cc(OCC(=O)OCC(=O)N(CC(C)C)c2c(N)n(Cc3ccccc3)c(=O)[nH]c2=O)c1	–	–	–	–	–	–	·
O=S(=O)(NCCc1c[nH]c2ccccc12)c1ccc(F)cc1	–	·	–	·	·	·	·
CC(=O)Nc1ccc(NC(=O)CSc2ccc3nnc(CCNS(=O)(=O)c4ccc(C)cc4)n3n2)cc1	–	–	–	77.1	–	–	·
CC1CCCCC1NC(=O)CN1c2cccc3cccc(c23)S1(=O)=O (stereo not drawn)	–	–	44	·	–	·	·
Nc1nc(N)c2ncn(C3C=CC(CO)C3)c2n1 (stereo not drawn)	·	·	–	·	·	·	·
Cc1ccc(-c2ccc(C(=O)Nc3ccccc3)o2)c2ccccc12	–	–	39.6	–	–	–	–
O=C(CCNC(=O)c1ccc([N+](=O)[O-])cc1)NNC(=O)c1ccccc1F	–	–	–	·	–	·	·
CCCOc1ccc(N/C=C/C(=O)c2ccc(OC)c(OC)c2)cc1	–	–	–	–	–	–	·
SMILES	FXN GAA850 act	proCasp3 act	Neddylation inh	Calb FLC	procasp7 counter	HIF activator	Neddyl conf
FC(F)(F)c1cccc(-c2ccn3ncnc3n2)c1	–	–	40.9	–	–	–	–
Cc1c(C(=O)O)sc(S(=O)(=O)N2CCN(C(=O)CC(C)c3ccccc3)CC2)c1C(=O)O (stereo not drawn)	–	·	–	·	·	·	·
c1ccc(-c2nc3ccccn3c2NC2CCCC2)nc1	–	–	39	–	–	–	·
CCC(CC)C(=O)N(C)c1c(C)nc2c(OCc3cccc(Cl)c3)cccn12	–	·	–	·	·	·	·
c1cn2c(-c3ccoc3)cncc2n1	–	·	41	·	·	·	+
COc1cc(C=NNC(=O)c2ccc(NS(=O)(=O)c3cccs3)cc2)cc(Br)c1O	–	–	50	·	–	·	+
COC(=O)c1ccc2c(=O)n(CCCCCC(=O)O)c(=O)[nH]c2c1	–	–	48	–	–	–	·
O=C(Nc1nnc(C2CCCO2)s1)c1cccs1 (stereo not drawn)	–	–	–	–	–	–	·
Nc1c(C(=O)Nc2ccc3c(c2)OCCO3)nnn1Cc1cccc(F)c1	–	–	40	–	–	–	–
Cc1ccc([C@H]2C[C@@H](O)[C@H](n3cc(-c4ccc(F)cc4)nn3)CN2C(=O)C2CCCCC2)cc1	–	·	–	·	·	·	·
CCCN(CCC)S(=O)(=O)c1ccc(C(=O)Nc2cc3oc4ccccc4c3cc2OC)cc1	–	–	45	–	–	–	–
CC(=O)NC(c1ccc(C(C)C)cc1)c1ccc2cccnc2c1O (stereo not drawn)	–	–	–	–	–	163.3	·
COc1ccc2ccccc2c1/C=N/NC(=O)c1cccc(Br)c1	–	–	–	–	–	–	·
COC(=O)c1cc2ccccc2c(-c2c(OC)c(C(=O)OC)cc3ccccc23)c1OC	–	–	41	–	–	–	–
COc1ccc2oc(C(=O)OCC(=O)N(C)C3CCS(=O)(=O)C3)c(C)c2c1 (stereo not drawn)	–	–	·	–	–	–	·
COC(=O)C1=C(C)N=C2SC(C#N)=C(N)N2C1c1ccc(OCc2ccccc2)cc1 (stereo not drawn)	–	–	42	–	–	–	–
O=c1c[n+]([O-])c2ccccc2n1OCc1c(F)cccc1F	–	–	42	–	–	–	+
CCOC(=O)C1CCN(C(=O)c2cn(CCOC)c(=O)c3c2c2ccccc2n3C)CC1	–	–	–	–	–	–	·
COc1cc2cc(C(=O)N/N=C/c3ccc(F)cc3)[nH]c2cc1OC	–	–	40	–	–	–	–
CC1Cn2c(nnc2-c2cc3ccccc3cc2O)S1 (stereo not drawn)	–	–	44	–	–	–	–
CCN1CCN(C(=O)c2cn(CCOC)c(=O)c3c2c2ccccc2n3C)CC1	–	–	49	–	–	–	–
